# Tests used:
# [1] = Displacement of [3H]-2-BFI from I2 receptor imidazoline binding site in Sprague-Dawley rat brain membranes after 30 mins by liquid scintillation counting; type: cell membranes, Membrane
# In short: (§1)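 Radioligand competition binding with pKi determined by displacement. I1 sites: [125I]-p-iodoclonidine on rat kidney membranes. I2 sites: [3H]-2-BFI on rat brain membranes. α2-ARs: [3H]-RX821002 on rat brain membranes.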
# [2] = target: T1, Adrenergic receptor alpha-2 (Rattus norvegicus, UniProt P22086+P19328+P22909); experiment: Displacement of [3H]-RX 821002 from alpha2-AR in Sprague-Dawley rat brain membranes after 30 mins by liquid scintillation counting; type: cell membranes, Membrane; in short: as §1
# T1 sequence (P22086 whole entry): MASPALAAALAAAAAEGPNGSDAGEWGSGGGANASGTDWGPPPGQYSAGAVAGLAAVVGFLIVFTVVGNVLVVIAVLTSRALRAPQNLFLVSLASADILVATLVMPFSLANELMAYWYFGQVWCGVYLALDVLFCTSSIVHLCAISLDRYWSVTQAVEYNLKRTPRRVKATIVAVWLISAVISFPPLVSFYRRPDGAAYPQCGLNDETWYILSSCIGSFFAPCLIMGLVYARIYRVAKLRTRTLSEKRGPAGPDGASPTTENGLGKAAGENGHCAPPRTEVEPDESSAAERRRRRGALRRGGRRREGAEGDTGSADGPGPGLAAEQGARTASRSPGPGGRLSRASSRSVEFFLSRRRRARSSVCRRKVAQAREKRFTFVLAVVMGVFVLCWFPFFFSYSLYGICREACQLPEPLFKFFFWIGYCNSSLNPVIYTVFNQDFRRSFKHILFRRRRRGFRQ
# T1 sequence (P19328 whole entry): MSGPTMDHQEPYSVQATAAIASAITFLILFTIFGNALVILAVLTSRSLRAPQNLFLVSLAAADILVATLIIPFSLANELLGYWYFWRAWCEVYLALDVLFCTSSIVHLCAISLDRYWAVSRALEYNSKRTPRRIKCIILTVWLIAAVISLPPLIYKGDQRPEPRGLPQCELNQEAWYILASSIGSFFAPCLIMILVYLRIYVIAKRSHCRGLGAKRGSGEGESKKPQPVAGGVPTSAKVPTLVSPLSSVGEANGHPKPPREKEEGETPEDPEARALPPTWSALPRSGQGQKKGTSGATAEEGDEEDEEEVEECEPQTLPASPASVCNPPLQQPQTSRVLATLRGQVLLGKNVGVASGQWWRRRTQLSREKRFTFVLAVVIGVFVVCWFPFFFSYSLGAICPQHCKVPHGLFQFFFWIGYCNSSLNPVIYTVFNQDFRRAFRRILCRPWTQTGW
# T1 sequence (P22909 whole entry): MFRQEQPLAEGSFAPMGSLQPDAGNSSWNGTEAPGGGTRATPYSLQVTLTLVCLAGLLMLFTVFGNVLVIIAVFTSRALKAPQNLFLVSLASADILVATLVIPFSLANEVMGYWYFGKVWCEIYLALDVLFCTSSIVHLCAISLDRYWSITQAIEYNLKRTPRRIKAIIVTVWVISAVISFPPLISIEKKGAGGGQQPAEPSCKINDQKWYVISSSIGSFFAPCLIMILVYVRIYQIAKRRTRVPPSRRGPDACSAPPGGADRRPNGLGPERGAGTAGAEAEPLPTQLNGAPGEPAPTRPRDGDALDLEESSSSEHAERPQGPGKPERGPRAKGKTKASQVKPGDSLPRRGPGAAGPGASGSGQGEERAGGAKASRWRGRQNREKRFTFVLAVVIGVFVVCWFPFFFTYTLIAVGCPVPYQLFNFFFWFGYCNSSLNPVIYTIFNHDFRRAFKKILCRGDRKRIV
# Nischarin = Nischarin (Rattus norvegicus, UniProt Q4G017); experiment: Displacement of [125I]-p-iodoclonidine from I1 receptor imidazoline binding site in Sprague-Dawley rat kidney cell membranes after 30 mins by liquid scintillation counting; in short: as §1
# Chain of Nischarin (Q4G017 whole entry): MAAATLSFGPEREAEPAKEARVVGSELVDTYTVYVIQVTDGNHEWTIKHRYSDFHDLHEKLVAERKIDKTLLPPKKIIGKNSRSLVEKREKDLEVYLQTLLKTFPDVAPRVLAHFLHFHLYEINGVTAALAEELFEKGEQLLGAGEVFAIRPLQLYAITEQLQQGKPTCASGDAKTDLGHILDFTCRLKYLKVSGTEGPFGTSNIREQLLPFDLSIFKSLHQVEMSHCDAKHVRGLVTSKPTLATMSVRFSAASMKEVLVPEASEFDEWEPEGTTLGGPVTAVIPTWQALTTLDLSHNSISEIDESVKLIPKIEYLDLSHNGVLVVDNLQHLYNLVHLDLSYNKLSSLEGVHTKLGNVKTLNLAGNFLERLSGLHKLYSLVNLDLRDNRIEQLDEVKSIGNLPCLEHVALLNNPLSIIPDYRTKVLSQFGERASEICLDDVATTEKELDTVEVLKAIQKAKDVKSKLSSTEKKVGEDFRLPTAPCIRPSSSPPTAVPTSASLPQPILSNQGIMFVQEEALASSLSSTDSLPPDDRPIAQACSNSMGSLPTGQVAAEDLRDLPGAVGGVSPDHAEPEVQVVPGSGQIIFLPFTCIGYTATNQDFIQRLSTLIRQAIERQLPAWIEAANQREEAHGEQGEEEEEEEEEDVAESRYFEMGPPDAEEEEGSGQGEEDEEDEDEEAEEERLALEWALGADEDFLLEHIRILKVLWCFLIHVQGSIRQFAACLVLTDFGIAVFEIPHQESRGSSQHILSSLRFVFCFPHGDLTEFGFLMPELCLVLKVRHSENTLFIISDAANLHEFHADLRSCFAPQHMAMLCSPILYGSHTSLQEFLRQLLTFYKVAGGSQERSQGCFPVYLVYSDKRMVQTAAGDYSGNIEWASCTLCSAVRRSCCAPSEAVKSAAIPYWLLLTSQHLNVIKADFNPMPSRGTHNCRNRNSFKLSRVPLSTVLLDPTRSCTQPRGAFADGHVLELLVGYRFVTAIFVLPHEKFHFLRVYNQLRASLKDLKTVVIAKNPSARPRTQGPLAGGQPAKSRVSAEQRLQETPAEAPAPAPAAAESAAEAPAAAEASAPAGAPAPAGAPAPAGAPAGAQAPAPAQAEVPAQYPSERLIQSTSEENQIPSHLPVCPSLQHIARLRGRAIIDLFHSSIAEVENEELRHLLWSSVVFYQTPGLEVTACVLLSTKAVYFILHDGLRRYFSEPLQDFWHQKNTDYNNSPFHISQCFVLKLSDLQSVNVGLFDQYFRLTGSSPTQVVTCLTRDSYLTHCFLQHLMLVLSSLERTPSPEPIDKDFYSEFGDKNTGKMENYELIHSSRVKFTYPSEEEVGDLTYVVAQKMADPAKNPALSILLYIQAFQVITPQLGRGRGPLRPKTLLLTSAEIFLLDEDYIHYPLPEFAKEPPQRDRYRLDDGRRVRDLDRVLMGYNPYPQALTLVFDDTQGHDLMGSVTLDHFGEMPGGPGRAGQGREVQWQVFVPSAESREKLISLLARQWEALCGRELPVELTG
# [3] = target: T2, Alpha-2B adrenergic receptor (Homo sapiens) (UniProt P18089); experiment: Agonist activity at human alpha2b-AR expressed in CHO cells assessed as rate of acidification after 240 mins by cytosensor microphysiometric analysis relative to (-)-noradrenaline; type: cell-based
# T2 sequence (whole entry): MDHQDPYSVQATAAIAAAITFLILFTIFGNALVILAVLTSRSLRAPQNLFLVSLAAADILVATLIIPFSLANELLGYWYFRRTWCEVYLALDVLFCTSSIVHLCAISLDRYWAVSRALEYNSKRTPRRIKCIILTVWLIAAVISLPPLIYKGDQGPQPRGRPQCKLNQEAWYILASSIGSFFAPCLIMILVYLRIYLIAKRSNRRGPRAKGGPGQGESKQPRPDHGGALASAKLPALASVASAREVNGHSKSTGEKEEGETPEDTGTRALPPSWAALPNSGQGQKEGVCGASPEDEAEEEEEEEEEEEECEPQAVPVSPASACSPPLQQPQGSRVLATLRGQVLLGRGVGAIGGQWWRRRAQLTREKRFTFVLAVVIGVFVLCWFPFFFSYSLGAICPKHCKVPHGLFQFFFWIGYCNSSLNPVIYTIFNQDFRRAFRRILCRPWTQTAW
# In short: (§2)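 Functional assay in CHO cells stably expressing a single human α2-AR subtype (α2A, α2B or α2C), read on a Cytosensor microphysiometer. Outputs are pEC50, intrinsic activity and, for antagonism, pKb. Intrinsic activity is expressed as a fraction of the full agonist (−)-noradrenaline, set at 1. Values are mean ± SEM of 3–5 separate experiments.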
# [4] = target: T3, Alpha-2C adrenergic receptor (Homo sapiens, UniProt P18825); experiment: Agonist activity at human alpha2c-AR expressed in CHO cells assessed as rate of acidification after 240 mins by cytosensor microphysiometric analysis; type: cell-based; in short: as §2
# T3 sequence (P18825 whole entry): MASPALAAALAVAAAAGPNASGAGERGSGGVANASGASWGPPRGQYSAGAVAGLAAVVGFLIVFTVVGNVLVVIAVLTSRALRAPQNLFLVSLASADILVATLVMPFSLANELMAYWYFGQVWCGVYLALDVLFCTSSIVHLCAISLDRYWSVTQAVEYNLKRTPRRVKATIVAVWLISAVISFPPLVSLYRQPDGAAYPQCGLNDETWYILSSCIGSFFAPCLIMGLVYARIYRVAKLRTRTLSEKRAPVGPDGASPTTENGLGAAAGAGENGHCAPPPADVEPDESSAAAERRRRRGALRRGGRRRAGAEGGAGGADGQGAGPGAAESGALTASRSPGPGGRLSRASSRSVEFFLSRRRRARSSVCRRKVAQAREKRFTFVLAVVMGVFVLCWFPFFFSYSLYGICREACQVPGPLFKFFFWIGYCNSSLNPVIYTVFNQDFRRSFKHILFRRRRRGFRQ
# [5] = target: T4, Alpha-2A adrenergic receptor (Homo sapiens) (UniProt P08913); experiment: Antagonist activity at human alpha2a-AR expressed in CHO cells assessed as inhibition of (-)-noradrenaline-induced acidification rate after 240 mins by cytosensor microphysiometric analysis; type: cell-based; in short: as §2
# T4 sequence (whole entry): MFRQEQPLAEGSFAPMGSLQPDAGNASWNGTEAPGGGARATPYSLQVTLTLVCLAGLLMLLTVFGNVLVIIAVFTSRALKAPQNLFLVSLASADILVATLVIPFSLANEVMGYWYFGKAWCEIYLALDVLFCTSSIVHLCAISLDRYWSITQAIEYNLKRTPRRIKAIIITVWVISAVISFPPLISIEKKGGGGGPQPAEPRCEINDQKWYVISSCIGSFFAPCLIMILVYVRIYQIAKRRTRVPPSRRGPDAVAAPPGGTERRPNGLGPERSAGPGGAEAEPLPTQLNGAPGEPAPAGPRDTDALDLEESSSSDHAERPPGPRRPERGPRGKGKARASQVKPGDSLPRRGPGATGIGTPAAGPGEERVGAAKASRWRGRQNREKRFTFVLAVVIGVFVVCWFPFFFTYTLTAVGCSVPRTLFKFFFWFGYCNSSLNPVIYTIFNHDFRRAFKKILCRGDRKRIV
# [6] = target: T5, Alpha-2C adrenergic receptor (Homo sapiens) (UniProt P18825); experiment: Agonist activity at human alpha2c-AR expressed in CHO cells assessed as rate of acidification after 240 mins by cytosensor microphysiometric analysis relative to (-)-noradrenaline; type: cell-based; in short: as §2
# T5 sequence (whole entry): T3 sequence (P18825 whole entry)
# [7] = target: T6, Alpha-2B adrenergic receptor (Homo sapiens, UniProt P18089); experiment: Agonist activity at human alpha2b-AR expressed in CHO cells assessed as rate of acidification after 240 mins by cytosensor microphysiometric analysis; type: cell-based; in short: as §2
# T6 sequence (P18089 whole entry): T2 sequence (whole entry)
# [8] = target: T7, Alpha-2A adrenergic receptor (Homo sapiens, UniProt P08913); experiment: Agonist activity at human alpha2a-AR expressed in CHO cells assessed as rate of acidification after 240 mins by cytosensor microphysiometric analysis; type: cell-based; in short: as §2
# T7 sequence (P08913 whole entry): T4 sequence (whole entry)
# Homo sapiens = species on record: Homo sapiens; experiment: Selectivity ratio of agonist activity at I1 receptor imidazoline binding site (unknown origin) to agonist activity at alpha2-AR (unknown origin)
Compound,pKi [1],pKi [2],Ki (Nischarin),Intrinsic activity [3],EC50 [4],pKb [5],Intrinsic activity [6],EC50 [7],EC50 [8],Selectivity ratio (Homo sapiens)
c1ccc(-c2ccccc2NCC2=NCCN2)cc1,6.1,6.75,1.41 nM,0.5,148 nM,–,0.8,955 nM,63.1 nM,–
C=CCc1ccccc1/C=C/C1=NCCN1,8.3,< 6,69.2 nM,–,–,–,–,–,–,–
COc1nc(C)nc(Cl)c1NC1=NCCN1,–,–,–,–,–,–,–,–,–,40

# More lines, now with the values ahead:
pKi [1],pKi [2],Ki (Nischarin),Intrinsic activity [3],EC50 [4],pKb [5],Intrinsic activity [6],EC50 [7],EC50 [8],Selectivity ratio (Homo sapiens),Compound
8.08,< 6,97.7 nM,–,–,–,–,–,–,–,C(=C\c1ccccc1-c1ccccc1)/C1=NCCN1
7.9,7.59,7.59 nM,0.45,224 nM,7.12,0.85,776 nM,–,–,Clc1ccccc1NCC1=NCCN1
8.79,< 6,24 nM,–,–,–,–,–,–,–,Clc1ccccc1/C=C/C1=NCCN1
